The record followed here is paper PMC8113834 (Computational and Structural Biotechnology Journal, 2021).

One assay deals with SHP2 C-SH2. The experiment in a line: NMR 1H,15N-HSQC titration of C-SH2. It is filed as binding, Human. As to conditions: 1H,15N-HSQC with increasing peptide; protein 200 μM, 298 K. The method, boiled down:
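Uniformly 15N-labelled SHP2 C-SH2 is expressed in Tuner (DE3) E. coli in minimal medium with 15NH4Cl. Protein at 200 µM is titrated with increasing stoichiometric ratios of N-acetylated, C-amidated phosphopeptide. CSPs combine 1H and 0.15-weighted 15N shift differences.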

Another assay deals with T1, SHP2 N-SH2 (Homo sapiens, UniProt Q06124).
T1 sequence (Q06124 1-105): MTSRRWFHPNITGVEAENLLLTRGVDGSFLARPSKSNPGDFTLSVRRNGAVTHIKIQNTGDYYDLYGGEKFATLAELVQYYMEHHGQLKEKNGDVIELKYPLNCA
The experiment in a line: NMR 1H,15N-HSQC titration of N-SH2. Format: binding. As to conditions: 1H,15N-HSQC with increasing peptide; protein 200 μM, 298 K.

For assay [1], the target named is T2, SHP2 C-SH2 (SHP2 106–220) (Homo sapiens, UniProt Q06124).
T2 sequence (Q06124 106-220): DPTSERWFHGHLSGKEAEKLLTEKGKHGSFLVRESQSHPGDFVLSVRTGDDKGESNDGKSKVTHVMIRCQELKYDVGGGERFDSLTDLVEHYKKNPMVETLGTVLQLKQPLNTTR
Put plainly: Isothermal titration calorimetry, peptide titrated onto C-SH2. Format: binding. In general terms: ITC needs no label: the signal is the heat of the interaction.

Square brackets hold non-standard residues; d marks the D form. Peptide text beside a SMILES is read from it. pY = N[C@@H](Cc1ccc(OP(=O)(O)O)cc1)C(=O)O

With EDSARVpYENVGLE [SHP2-pY580], in the assay with SHP2 C-SH2, the “binding to C-SH2 by NMR spectra” value is “no binding”. In addition, at SHP2 N-SH2, the “binding to N-SH2 by NMR spectra” value is recorded as “neither SHP2-pY542 nor SHP2-pY580 bind significantly”.
As usually defined, the Kd is the equilibrium constant for the complex coming apart. Regarding `CC[C@H](C)[C@H](NC(=O)[C@H](CC(N)=O)NC(=O)[C@@H](NC(=O)[C@H](Cc1ccc(OP(=O)(O)O)cc1)NC(=O)[C@H](CCC(=O)O)NC(=O)[C@H](Cc1c[nH]cn1)NC(=O)CNC(=O)[C@H](CCCCN)NC(=O)[C@H](CCCNC(=N)N)NC(=O)[C@H](CCCCN)NC(C)=O)[C@@H](C)O)C(=O)N[C@@H](CCCCN)C(=O)N[C@@H](Cc1ccc(O)cc1)C(=O)N[C@@H](CO)C(N)=O` [SHP2-pY542] (Ac-KRKGHE[pY]TNIKYS-NH2), the “binding to N-SH2 by NMR spectra” value at SHP2 N-SH2 is “neither SHP2-pY542 nor SHP2-pY580 bind significantly”. Moreover, the Kd in assay [1] is 28 µM.
